Assay results published in ChEMBL document CHEMBL1687933, “Synthesis and pharmacological evaluation of fluorine-containing D₃ dopamine receptor ligands” (J Med Chem, 2011).

How the values were obtained:
[1] = organism: Homo sapiens; assay: Selectivity ratio of Ki for human D2 receptor to Ki for human D3 receptor
Procedure, shortened: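 Selectivity index is Ki(D2)/Ki(D3). Both Ki values come from [125I]IABN competition on membranes of HEK 293 cells stably expressing the human receptor. Incubation was 60 min at 37°C at pH 7.5, with Cheng–Prusoff correction.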

[2] = target: D(3) dopamine receptor (Homo sapiens, UniProt P35462); assay: Displacement of [125I]-IABN from human D3 receptor transfected in human HEK 293 cells by gamma-counting; type: cell-based, HEK293
Procedure, shortened: (§1)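 Nonspecific binding defined with 20 µM (+)-butaclamol. Inhibitor spans 5 log units at two points per decade, in triplicate. Filtration and gamma counting. One-site IC50 converted to Ki by Cheng–Prusoff. At least three independent experiments.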

[3] = Partition coefficient, log P of the compound; type: physicochemical; conditions: octanol/water
[4] = target: D(2) dopamine receptor (Homo sapiens, UniProt P14416); assay: Displacement of [125I]-IABN from human D2 receptor transfected in human HEK 293 cells by gamma-counting; type: cell-based, HEK293; procedure, shortened: as §1
[5] = target: T1, D(4) dopamine receptor (Homo sapiens, UniProt P21917); assay: Binding affinity to human D4 receptor transfected in human HEK293 cells by gamma-counting; type: cell-based; procedure, shortened: as §1
T1 sequence (P21917 whole entry): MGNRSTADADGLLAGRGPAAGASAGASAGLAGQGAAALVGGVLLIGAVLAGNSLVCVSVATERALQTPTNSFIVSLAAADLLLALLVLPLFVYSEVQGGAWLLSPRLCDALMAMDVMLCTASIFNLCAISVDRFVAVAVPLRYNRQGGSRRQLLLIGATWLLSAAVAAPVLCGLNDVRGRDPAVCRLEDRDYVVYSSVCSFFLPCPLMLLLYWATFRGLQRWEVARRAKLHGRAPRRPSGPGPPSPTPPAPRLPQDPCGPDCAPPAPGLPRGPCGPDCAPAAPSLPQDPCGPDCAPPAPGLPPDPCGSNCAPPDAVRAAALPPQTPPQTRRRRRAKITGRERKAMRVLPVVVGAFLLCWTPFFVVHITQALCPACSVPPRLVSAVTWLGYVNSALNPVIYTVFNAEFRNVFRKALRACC

[6] = target: Sigma non-opioid intracellular receptor 1 (Cavia porcellus, UniProt Q60492); assay: Displacement of [3H]-pentazocine from guinea pig sigma1 receptor by liquid scintillation counting
Procedure, shortened: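 Guinea pig brain membranes (~300 µg protein) incubated with ~5 nM (+)-[3H]-pentazocine for 90 min at room temperature in Tris-HCl/NaCl/EDTA pH 7.4. […] Filtration and scintillation counting. IC50 taken from a one-site fit.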

D(2) dopamine receptor, sequence (P14416 whole entry): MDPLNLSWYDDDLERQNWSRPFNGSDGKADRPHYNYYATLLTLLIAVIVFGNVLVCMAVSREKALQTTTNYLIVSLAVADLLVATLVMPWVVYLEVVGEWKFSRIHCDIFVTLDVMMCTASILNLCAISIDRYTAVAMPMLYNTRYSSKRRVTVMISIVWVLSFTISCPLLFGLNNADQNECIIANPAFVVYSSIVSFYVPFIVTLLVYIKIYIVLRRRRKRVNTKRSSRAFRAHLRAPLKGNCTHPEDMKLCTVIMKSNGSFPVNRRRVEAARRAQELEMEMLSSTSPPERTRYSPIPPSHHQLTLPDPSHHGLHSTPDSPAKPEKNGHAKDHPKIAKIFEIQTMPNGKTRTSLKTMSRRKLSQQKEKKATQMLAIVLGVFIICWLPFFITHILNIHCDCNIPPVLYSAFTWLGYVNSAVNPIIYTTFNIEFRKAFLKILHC
D(3) dopamine receptor, sequence (P35462 whole entry): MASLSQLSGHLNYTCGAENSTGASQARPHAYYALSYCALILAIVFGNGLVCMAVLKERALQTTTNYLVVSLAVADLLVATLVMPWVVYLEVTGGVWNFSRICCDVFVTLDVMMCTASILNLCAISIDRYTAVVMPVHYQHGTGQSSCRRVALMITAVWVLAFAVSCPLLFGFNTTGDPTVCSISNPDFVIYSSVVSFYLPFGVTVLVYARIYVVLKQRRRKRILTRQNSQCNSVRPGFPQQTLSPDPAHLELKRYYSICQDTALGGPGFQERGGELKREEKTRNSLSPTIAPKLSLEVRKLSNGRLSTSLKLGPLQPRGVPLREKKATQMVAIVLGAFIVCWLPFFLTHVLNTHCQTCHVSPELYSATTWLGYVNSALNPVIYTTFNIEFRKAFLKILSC
Sigma non-opioid intracellular receptor 1, sequence (Q60492 whole entry): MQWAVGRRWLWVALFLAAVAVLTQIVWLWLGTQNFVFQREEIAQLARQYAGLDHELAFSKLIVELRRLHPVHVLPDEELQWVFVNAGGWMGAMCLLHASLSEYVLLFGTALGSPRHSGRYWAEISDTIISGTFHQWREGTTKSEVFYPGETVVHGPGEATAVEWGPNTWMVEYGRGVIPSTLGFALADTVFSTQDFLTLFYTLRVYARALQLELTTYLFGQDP

Structure (SMILES) | Ratio Ki [1] | Ki [2] [nM] | logP [3] | Ki [4] [nM] | Ki [5] [nM] | Ki [6] [nM]
COc1ccccc1N1CCN(C/C=C/CNC(=O)c2cc(C)ccc2OCCF)CC1 | 1 | 18.5 | 3.66 | 17.8 | – | –
COc1ccccc1N1CCN(CCCCNC(=O)c2ccc(OCCOCCF)cc2)CC1 | – | 6.2 | 3.08 | – | – | –
O=C(NC/C=C/CN1CCN(c2ccccc2OCCF)CC1)c1ccc(-c2ccsc2)cc1 | 64 | 1.1 | 4.74 | 70.5 | 182 | 7780
O=C(NC/C=C/CN1CCN(c2ccccc2OCCF)CC1)c1ccc(OCCF)cc1 | 4.5 | 8.4 | 3.81 | 37.9 | – | –
COc1ccccc1N1CCN(CCCCNC(=O)c2ccc(OCCF)cc2)CC1 | 25 | 1.1 | 3.48 | 27.1 | 1400 | 4780
COc1ccccc1N1CCN(C/C=C/CNC(=O)c2ccc(OCCF)cc2)CC1 | 8.9 | 6.2 | 3.55 | 55.3 | – | –
CN(C)c1ccc(C(=O)NCCCCN2CCN(c3ccccc3OCCF)CC2)cc1 | – | 0.65 | 3.75 | 15.1 | 890 | 1960
O=C(NCCCCN1CCN(c2ccccc2OCCF)CC1)c1ccc(OCCOCCF)cc1 | – | 2.5 | 3.34 | 14.2 | – | –
O=C(NCCCCN1CCN(c2ccccc2OCCF)CC1)c1ccc(OCCOCCOCCF)cc1 | 6.1 | 5.2 | 2.98 | 31.7 | – | –
O=C(NCCCCN1CCN(c2ccccc2OCCF)CC1)c1ccc(-c2ccsc2)cc1 | – | – | 4.67 | – | 246 | 20900
COc1ccccc1N1CCN(C/C=C/CNC(=O)c2ccc(CCF)cc2)CC1 | 5.2 | 24.9 | 3.43 | 131 | – | –
COc1ccccc1N1CCN(C/C=C/CNC(=O)c2cc(Br)ccc2OCCF)CC1 | 1 | 13.6 | 4.49 | 13.4 | – | –
COc1ccccc1N1CCN(C/C=C/CNC(=O)c2ccc(OCCOCCF)cc2)CC1 | 3.3 | 18.2 | 3.16 | 59.2 | – | –
CN(C)c1ccc(C(=O)NC/C=C/CN2CCN(c3ccccc3OCCF)CC2)cc1 | 9.8 | 3.6 | 3.83 | 35.2 | – | –
O=C(NCCCCN1CCN(c2ccccc2OCCF)CC1)c1ccc(OCCF)cc1 | – | 0.52 | 3.73 | 15.1 | 990 | 4360
COc1ccccc1N1CCN(CCCCNC(=O)c2ccc(OCCOCCOCCF)cc2)CC1 | 12.2 | 4.2 | 2.72 | 52 | 2100 | 4870
O=C(NCCCCN1CCN(c2ccccc2OCCF)CC1)c1ccc(CCF)cc1 | 3.1 | 6.9 | 3.68 | 21.4 | – | –
O=C(NC/C=C/CN1CCN(c2ccccc2OCCF)CC1)c1ccc(OCCOCCF)cc1 | 3.3 | 19.6 | 3.41 | 64.8 | – | –
O=C(NC/C=C/CN1CCN(c2ccccc2OCCF)CC1)c1ccc(CCF)cc1 | 16.1 | 1.1 | 3.61 | 17.7 | 890 | 7200
COc1ccccc1N1CCN(C/C=C/CNC(=O)c2cc(Br)cc(OC)c2OCCF)CC1 | 4.2 | 13.8 | 4.15 | 57.6 | – | –
COc1ccccc1N1CCN(C/C=C/CNC(=O)c2cc(I)ccc2OCCF)CC1 | 1.2 | 10.9 | 4.73 | 13.2 | – | –
COc1ccccc1N1CCN(CCCCNC(=O)c2ccc(CCF)cc2)CC1 | – | 2.4 | 2.94 | 54.5 | 804 | 3540
COc1ccccc1N1CCN(CCCCNC(=O)c2ccc(N(C)C)cc2)CC1 | 43 | 0.8 | 3.09 | 34.4 | 896 | 1260
